Assay outcomes (PubChem)
TRPC6 act: activates the mouse TRPC6 cation channel. Q61143. AID 2550. B-score at 10 µM. HEK293-TRPC6 membrane potential dye fluorescence; hits give high values. actives 0.13% (n = 310,000);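 active means B-score of the integrated fluorescence ratio above library mean plus 3 SD, and starting fluorescence ratio within library mean plus 5 SD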;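 further: higher score means more depolarization so channel activation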
Target sequence (Q61143 whole entry, looked up): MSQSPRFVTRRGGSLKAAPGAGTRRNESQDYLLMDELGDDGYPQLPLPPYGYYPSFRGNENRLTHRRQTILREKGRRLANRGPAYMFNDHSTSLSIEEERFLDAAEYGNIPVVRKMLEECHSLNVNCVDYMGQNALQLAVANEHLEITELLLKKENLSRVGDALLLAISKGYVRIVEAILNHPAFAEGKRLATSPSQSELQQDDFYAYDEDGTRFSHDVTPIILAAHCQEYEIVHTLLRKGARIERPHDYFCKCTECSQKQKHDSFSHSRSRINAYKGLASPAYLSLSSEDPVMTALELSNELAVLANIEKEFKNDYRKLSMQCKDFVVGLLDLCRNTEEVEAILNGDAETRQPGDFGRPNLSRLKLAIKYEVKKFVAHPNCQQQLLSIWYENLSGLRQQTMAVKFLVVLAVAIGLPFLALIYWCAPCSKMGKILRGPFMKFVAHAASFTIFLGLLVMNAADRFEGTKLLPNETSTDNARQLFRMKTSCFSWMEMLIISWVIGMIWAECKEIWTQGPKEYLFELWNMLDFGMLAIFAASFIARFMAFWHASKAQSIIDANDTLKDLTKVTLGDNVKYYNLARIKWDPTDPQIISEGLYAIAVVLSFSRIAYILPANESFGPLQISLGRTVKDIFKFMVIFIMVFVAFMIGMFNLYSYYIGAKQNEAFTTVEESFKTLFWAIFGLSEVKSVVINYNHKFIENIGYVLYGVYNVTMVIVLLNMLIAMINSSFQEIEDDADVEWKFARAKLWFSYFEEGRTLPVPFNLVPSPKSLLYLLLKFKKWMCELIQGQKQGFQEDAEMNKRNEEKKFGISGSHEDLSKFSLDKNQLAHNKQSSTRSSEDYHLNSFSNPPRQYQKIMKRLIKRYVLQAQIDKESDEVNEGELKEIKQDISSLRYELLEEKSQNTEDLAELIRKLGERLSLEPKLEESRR
TRPC6 inh: blocks the mouse TRPC6 cation channel; Q61143; B-score at 10 µM; HEK293-TRPC6, membrane potential dye, ACh-evoked depolarization; hits give low values; actives 1.1% (n = 310,000);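 active means B-score under library mean minus 3 SD, initial fluorescence not abnormally high, positive integrated signal ratio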;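 further: B-score derived from integrated fluorescence ratio over the kinetic read; more negative B-score means stronger inhibition of depolarization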
TRPC4 agonist: TRPC4 (mouse) channel activation. Q9QUQ5. actives 0.49% (n = 310,000). HEK293 TRPC4beta/mu-opioid, Fluo4 calcium fluorescence; hits give high values. AID 2237. B-score at 10 µM;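 active means B-score above 5 SD of library B-scores, and initial fluorescence ratio not above library mean plus 5 SD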;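 further: positive B-score marks a calcium rise read as TRPC4 activation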
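Assay system: HEK293 stable line with TRPC4beta plus mu-opioid receptor. Times: dye 45 min RT, read 110 s. Measured by: kinetic Fluo4 calcium fluorescence. Measure: B score of integrated ratio. Controls: assay buffer as low control, maximal DAMGO as high control.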
TRPC4 potent: allosteric potentiators of mouse TRPC4 channel; B-score at 10 µM; actives 0.42% (n = 310,000); HEK293 TRPC4beta/mu-opioid, DAMGO EC20, Fluo-4 Ca2+ flux; hits give high values;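 active means B-score of calcium response area above 5 SD of library B-scores, with initial fluorescence ratio within 5 SD of library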;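 further: B-score of integrated fluorescence ratio over time as area under calcium response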
TRPC4 block: blocks the mouse TRPC4 cation channel; B-score at 10 µM; HEK293 TRPC4beta/mu-opioid, DAMGO-evoked Fluo4 calcium flux; hits give low values; AID 2247; Q9QUQ5; actives 0.39% (n = 300,000);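 active means B-score over 3 SD under the library average, no early fluorescence shift, positive overall ratio signal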
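Signal: kinetic Fluo4 fluorescence imaging of calcium influx. Material: stable TRPC4beta/mu-opioid receptor HEK293 cells. Probe or stimulus: DAMGO in two steps, submaximal then maximal.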
* marks the source's active call; other numbers are inactive results; i = inactive; ! = a repeat was not active. Shown are actives, neighbours in structure and some others; about 2.3% of the full set was active somewhere.

SMILES	TRPC6 act	TRPC6 inh	TRPC4 agonist	TRPC4 potent	TRPC4 block
O=C(CCSc1ccc(Br)cc1)Nc1cccnc1	i	i	i	i	i
COc1ccc(N(C)S(=O)(=O)c2cccc(C(=O)NCC(c3cccs3)N(C)C)c2)cc1 (stereo not drawn)	i	i	i	i	-6*
COc1cc(/C=C(/C#N)C(=O)c2c(C)[nH]c3ccccc23)ccc1OCC#N	i	i	i	10*	i
CCOc1ccc(OCC(O)CNC2CCN(Cc3ccccc3)CC2)cc1 (stereo not drawn)	i	i	108*	i	-6*
CCn1cnc2c(oc3ccccc32)c1=O	i	i	i	i	i
O=C(CSc1ccccn1)N1CCN(c2ncc(C(F)(F)F)cc2Cl)CC1	i	i	49*	i	i
CCOc1cccc(OCCCNCCCOC)c1	i	i	i	11*	i
CN1CCN(C(=O)c2cccn(Cc3c(Cl)cccc3Cl)c2=O)CC1	i	i	184*	i	i
Cc1cccn2c(=O)c3cc(C(=O)N(C)C)n(C)c3nc12	i	i	i	25*	i
CN(CCc1nc2ccc(Cl)cc2[nH]1)Cc1nc(CC2CC2)no1	i	i	105*	i	i
Cc1ccc(CN2CCN(C(=O)CC(C)C)CC2)cc1	i	i	i	i	i
COc1ccc(S(=O)(=O)NC2CCCC2)c(Cl)c1Cl	i	i	i	11*	i
COc1ccc(C2NCCc3c2[nH]c2ccccc32)cc1CN1CCc2cc(OC)c(OC)cc2C1C (stereo not drawn)	i	i	47*	i	-8*
COc1ccc(C2CC(=O)N3CN(c4ccc(C)c(Cl)c4)CSC3=C2C#N)cc1OC (stereo not drawn)	i	i	i	i	-6*
C#CCNC(=O)C1=C[C@H](C2CCCCC2)C[C@H](OCc2ccc(CO)cc2)O1	i	i	57*	i	i
Cc1ccc(CNC(=O)Cn2cnc(S(=O)(=O)N3CCC(C)CC3)c2)o1	i	i	i	i	i
COc1ccc(-c2cn(-c3ccc(Cl)cc3)c3[n+]2CCCCC3)cc1	i	i	i	i	i
COc1c(/C=N/Nc2nc(N3CCCCC3)nc(N3CCCCC3)n2)cccc1[N+](=O)[O-]	i	i	i	i	i
O=C([O-])c1cc(-c2ccccc2)cc(-c2ccccc2)[n+]1Cc1ccccc1	i	-5.41*	i	i	i
COc1cccc(CNCCc2c[nH]c3ccccc23)c1OCc1ccccc1	i	i	i	i	i
Cc1ccc(N(CCC#N)C(=O)COC(=O)C2CCN(c3ccc(C(F)(F)F)cn3)CC2)cc1	i	i	i	i	i
N=C1c2ccccc2CN1NC(=O)c1cccc(S(=O)(=O)N2CCCCC2)c1	i	i	49*	i	i
CN1CCCC(OC(=O)c2cccc(Br)c2)C1 (stereo not drawn)	i	i	58*	i	i
COc1ccc(C(=O)NCC2(c3ccc(OC)c(OC)c3)CCCC2)c(OC)c1	i	i	i	i	i
Cc1nn(-c2ccccc2)c2nc(-c3ccccc3)cc(C(=O)N3CCOCC3)c12	i	i	i	14*	i
SMILES	TRPC6 act	TRPC6 inh	TRPC4 agonist	TRPC4 potent	TRPC4 block
Cc1ccc(NCC(=O)N/N=C/c2cc(O)ccc2[N+](=O)[O-])cc1	i	i	i	i	i
COc1ccc(OC)c(CNc2nc3ccccc3n2CCN2CCCCC2)c1	i	i	i	i	i
CC1=C(C(=O)OCC(C)C)C(c2cccc(F)c2)N2C(=O)C(C)SC2=N1 (stereo not drawn)	i	i	i	i	i
CCn1nc([N+](=O)[O-])c(C(C#N)c2nc3cc(C(F)(F)F)ccc3s2)c(Cl)c1=O (stereo not drawn)	i	-10.8*	i	i	i
CN(C)c1ccc(NC(=O)CSc2nnc(-c3ccco3)c(-c3ccco3)n2)cc1	i	-5.05*	i	i	i
CCn1nccc1C(=O)Nc1cc(Cl)cc(Cl)c1	i	i	i	i	-5*
CSCC[C@H](NC(=O)N1CCn2c1nc1ccccc12)C(=O)NCc1ccc(C)cc1	i	i	i	43*	i
O=C(CNS(=O)(=O)c1ccc2ccccc2c1)NCCc1ccccn1	i	i	137*	i	i
CC(=O)N1CCN(S(=O)(=O)c2cccc(C(=O)NCCC3=CCCCC3)c2)CC1	i	i	i	i	i
Cc1ccc2oc(=O)c3cnn(CC(=O)NC4CCN(Cc5ccccc5)CC4)c3c2c1	i	i	107*	i	i
COc1ccc(C(Nc2ccc(S(=O)(=O)NCC3CCCO3)cc2)C(=O)NC(C)(C)C)cc1OC (stereo not drawn)	i	i	i	i	i
CCOc1ccc(NS(=O)(=O)c2ccc(C(=O)N3CCCC(C)C3)cc2)cc1 (stereo not drawn)	i	i	54*	i	i
Cc1cc(C)cc(N(CC(=O)Nc2ccc(C)cc2Cl)S(=O)(=O)c2c(C)[nH]c(=O)[nH]c2=O)c1	i	i	i	22*	i
Cc1nccn1-c1cc(C(C)(C)C)nc2c(-c3ccccc3)cnn12	i	i	i	i	i
COCCOC(=O)c1c(N)n(CCCN2CCOCC2)c2nc3ccccc3nc12	i	i	i	i	i
CC(OC(=O)Cc1c[nH]c2ccccc12)C(=O)N(C)c1ccccc1 (stereo not drawn)	i	i	i	i	i
CC(NC(=O)c1ccco1)C(c1cccs1)N1CCN(c2ccccc2)CC1 (stereo not drawn)	i	i	i	i	-6*
CSc1ccc(S(=O)(=O)NCC(=O)OCC(=O)N(C)Cc2ccccc2)cc1[N+](=O)[O-]	i	i	i	17*	i
Cc1nc2scc(-c3ccccc3)c2c(=O)n1N=C1C=CC(=O)C=C1	i	i	i	i	-6*
O=C(O)/C=C/C(=O)Nc1ccc(OC(F)(F)F)cc1Br	i	i	i	i	i
O=[N+]([O-])c1ccc(-c2csc(N3CCc4ccccc4C3)n2)cc1	i	i	i	i	i
Cc1c(N(C)S(=O)(=O)c2cccc(C(=O)NCC3CCCO3)c2)c(=O)n(-c2ccccc2)n1C (stereo not drawn)	i	i	i	i	i
CCn1cc(CN2CCC(n3nccc3NC(=O)Cc3ccccc3)CC2)cn1	i	i	i	i	i
CC1CCc2c(sc(/N=C/N(C)C)c2C#N)C1 (stereo not drawn)	i	i	i	i	-6*
CC(C)CCn1c2ccccc2c2cc(CC(N)=O)ccc21	i	i	i	i	i
